{"source": "paper PMC3396390", "about": "(International Journal of Nanomedicine, 2012)", "key": {"[1]": {"experiment": "Brain distribution of DOX after iv injection", "format": "in vivo", "conditions": "ICR mice, iv 2.5 mg DOX/kg"}, "[2]": {"experiment": "Saturated solubility of DOX in PBS", "format": "physicochemical", "conditions": "phosphate-buffered saline (PBS), pH 7.2, aqueous buffer"}, "[3]": {"experiment": "In vivo imaging of DiR-loaded micelles", "conditions": "nude mice, free dye (not shown)", "how_it_was_run": "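DiR physically entrapped in CS-SA micelles. Anesthetized nude mice were dosed via tail vein at 25 mg CS-SA/kg. Whole-body fluorescence was imaged at set time points after injection. The brain was excised 0.5 h post-injection for ex vivo fluorescence imaging, with a blank brain as negative control.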"}}, "note": "“Also recorded” adds a separate entry of the source.", "data": [{"smiles": "COc1cccc2c1C(=O)c1c(O)c3c(c(O)c1C2=O)C[C@@](O)(C(=O)CO)C[C@@H]3O[C@H]1C[C@H](N)[C@H](O)[C@H](C)O1.Cl", "note": "[DOX · HCl, DOX hydrochloride]", "values": [{"measurement": "drug detection in brain", "setting": "[1]", "result": "not detected in brain; also recorded: no drug signal was detected in brain"}]}, {"smiles": "COc1cccc2c1C(=O)c1c(O)c3c(c(O)c1C2=O)C[C@@](O)(C(=O)CO)C[C@@H]3O[C@H]1C[C@H](N)[C@H](O)[C@H](C)O1", "note": "[DOX, Doxorubicin]", "values": [{"measurement": "solubility", "setting": "[2]", "result": 76, "unit": "µg/mL"}]}, {"smiles": "CCCCCCCCCCCCCCCCCCN1/C(=C/C=C/C=C/C=C/C2=[N+](CCCCCCCCCCCCCCCCCC)c3ccccc3C2(C)C)C(C)(C)c2ccccc21.[I-]", "note": "[DiR]", "values": [{"measurement": "fluorescence in brain", "setting": "[3]", "result": "fluorescence was not seen in brain"}]}]}
